Measurements taken from ChEMBL document CHEMBL1158182, “Antifungal activity of chalcones: a mechanistic study using various yeast strains” (Eur J Med Chem, 2008).
Converted amounts (≈) assume the structure as drawn. The source made the active and inactive calls. The calls are words filed in the database; no cut-off is given here.

Tests used:
Saccharomyces cerevisiae [1] = assay: Antifungal activity against haploid Saccharomyces cerevisiae 1S by agar dilution method; format: functional
In short: (§1)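 S. cerevisiae and K. lactis strains were tested by agar dilution on rich YPD agar at 30 °C. Compound stocks in 96% EtOH were added to the medium to give […]. Cells were suspended in water, serially diluted to 10^9–10^3 cells/ml, and plated with a metal replicator. MIC was read from growth.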

Saccharomyces cerevisiae [2] = assay: Antifungal activity against diploid Saccharomyces cerevisiae PV-2 by agar dilution method; format: functional
In short: (§2)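 MICs by agar dilution on rich YPD medium. Compounds were added from 96% EtOH stocks to give final agar concentrations of 20 to 50 (units as printed in the source). Cells were suspended in water, serially diluted to 10^9, 10^7, 10^5 and 10^3 cells/ml, and spotted onto agar with a metal replicator. Incubation was at 37 °C for H. polymorpha and 30 °C for S. cerevisiae.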

Saccharomyces cerevisiae [3] = assay: Antifungal activity against diploid Saccharomyces cerevisiae PV-3 by agar dilution method; format: functional; in short: as §2
Saccharomyces cerevisiae [4] = assay: Antifungal activity against haploid Saccharomyces cerevisiae 1169 by agar dilution method; format: functional; in short: as §1
Saccharomyces cerevisiae [5] = assay: Antifungal activity against haploid Saccharomyces cerevisiae 2180 by agar dilution method; format: functional; in short: as §1
Saccharomyces cerevisiae [6] = assay: Antifungal activity against diploid Saccharomyces cerevisiae 1a by agar dilution method; format: functional; in short: as §1
Saccharomyces cerevisiae [7] = assay: Antifungal activity against diploid Saccharomyces cerevisiae 29a by agar dilution method; format: functional; in short: as §1
Saccharomyces cerevisiae [8] = assay: Antifungal activity against haploid Saccharomyces cerevisiae Sigma 1278b by agar dilution method; format: functional; in short: as §1
Saccharomyces cerevisiae [9] = assay: Antifungal activity against haploid Saccharomyces cerevisiae FY4 by agar dilution method; format: functional; in short: as §1
Saccharomyces cerevisiae [10] = assay: Antifungal activity against haploid Saccharomyces cerevisiae 10560-6B by agar dilution method; format: functional; in short: as §1
Saccharomyces cerevisiae [11] = assay: Antifungal activity against haploid Saccharomyces cerevisiae YSH1170 by agar dilution method; format: functional; in short: as §1
Saccharomyces cerevisiae [12] = assay: Antifungal activity against haploid Saccharomyces cerevisiae YSH1171 by agar dilution method; format: functional; in short: as §1
Ogataea angusta [13] = assay: Antifungal activity against Hansenula polymorpha WT1 with ade1 ura3 genotype by agar dilution method; format: functional
In short: (§3)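 H. polymorpha strains were tested by agar dilution on rich YPD agar at 37 °C. Compound stocks in 96% EtOH were mixed into the medium to give […]. Cells were suspended in water, serially diluted to 10^9, 10^7, 10^5 and 10^3 cells/ml, and applied to the agar with a metal replicator. MIC was read from growth.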

Ogataea angusta [14] = assay: Antifungal activity against Hansenula polymorpha WT2 with ade1 met6 genotype by agar dilution method; format: functional; in short: as §3
Ogataea angusta [15] = assay: Antifungal activity against Hansenula polymorpha CD1 with ade1 leu2 cds1 genotype by agar dilution method; format: functional; in short: as §3
Ogataea angusta [16] = assay: Antifungal activity against Hansenula polymorpha CD2 with ade1 leu2 cds2 genotype by agar dilution method; format: functional; in short: as §3
Ogataea angusta [17] = assay: Antifungal activity against Hansenula polymorpha CD3 with ade1 leu2 cds3 genotype by agar dilution method; format: functional; in short: as §3
Ogataea angusta [18] = assay: Antifungal activity against Hansenula polymorpha WA1 with ade1 leu2 gsh1 genotype by agar dilution method; format: functional; in short: as §2
Ogataea angusta [19] = assay: Antifungal activity against Hansenula polymorpha 2a with arg1 leu2 ura3 cys1 genotype by agar dilution method; format: functional; in short: as §3
Ogataea angusta [20] = assay: Antifungal activity against Hansenula polymorpha 2b with arg1 ade1 leu2 genotype by agar dilution method; format: functional; in short: as §3
Ogataea angusta [21] = assay: Antifungal activity against Hansenula polymorpha D22 with arg1/arg1 ade1/ADE1 leu2/leu2 URA3/ura3 CYS1/cys1 genotype by agar dilution method; format: functional; in short: as §3
Ogataea angusta [22] = assay: Antifungal activity against Hansenula polymorpha M2 with met2 genotype by agar dilution method; format: functional; in short: as §3
Ogataea angusta [23] = assay: Antifungal activity against Hansenula polymorpha MC1 with met2 cys1 genotype by agar dilution method; format: functional; in short: as §3
Ogataea angusta [24] = assay: Antifungal activity against Hansenula polymorpha AS1 with arg1 gsh2delta genotype by agar dilution method; format: functional; in short: as §3
Ogataea angusta [25] = assay: Antifungal activity against Hansenula polymorpha M4 with met4 genotype by agar dilution method; format: functional; in short: as §3
Ogataea angusta [26] = assay: Antifungal activity against Hansenula polymorpha AU05 with ade3 ura3 genotype by agar dilution method; format: functional; in short: as §3
Ogataea angusta [27] = assay: Antifungal activity against Hansenula polymorpha R3 with rgh3 genotype by agar dilution method; format: functional; in short: as §3
Ogataea angusta [28] = assay: Antifungal activity against Hansenula polymorpha CRD2 with leu2 CDR2 genotype by agar dilution method; format: functional; in short: as §3
Kluyveromyces lactis [29] = assay: Antifungal activity against Kluyveromyces lactis 2-18B with MATalpha metA1 ura3 leu2 genotype by agar dilution method; format: functional; in short: as §1
Kluyveromyces lactis [30] = assay: Antifungal activity against Kluyveromyces lactis 1-6A with MATalpha uraA lys arg genotype by agar dilution method; format: functional; in short: as §1
Kluyveromyces lactis [31] = assay: Antifungal activity against Kluyveromyces lactis 2-19B with MATalpha ura lys arg genotype by agar dilution method; format: functional; in short: as §1
Ogataea angusta [32] = assay: Antifungal activity against Hansenula polymorpha CTA1 with leu2 cat1 genotype by agar dilution method; format: functional; in short: as §2
Ogataea angusta [33] = assay: Antifungal activity against Hansenula polymorpha WT1 with cellular density of 10^3 cells/ml at >40 uM by agar dilution method; format: functional, organism-based
Ogataea angusta [34] = assay: Antifungal activity against Hansenula polymorpha 2a with cys1 genotype with cellular density of 10^3 cells/ml at >40 uM by agar dilution method; format: functional, organism-based
Ogataea angusta [35] = assay: Antifungal activity against Hansenula polymorpha AS1 with gsh1 genotype with cellular density of 10^3 cells/ml at >40 uM by agar dilution method; format: functional, organism-based
Ogataea angusta [36] = assay: Antifungal activity against Hansenula polymorpha AS2 with gsh2 genotype with cellular density of 10^3 cells/ml at >40 uM by agar dilution method; format: functional, organism-based
Ogataea angusta [37] = assay: Antifungal activity against Hansenula polymorpha WT1 with cellular density of 10^9 cells/ml at 40 uM by agar dilution method; format: functional, organism-based
Ogataea angusta [38] = assay: Antifungal activity against Hansenula polymorpha 2a with cys1 genotype with cellular density of 10^9 cells/ml at 40 uM by agar dilution method; format: functional, organism-based
Ogataea angusta [39] = assay: Antifungal activity against Hansenula polymorpha AS1 with gsh1 genotype with cellular density of 10^9 cells/ml at 40 uM by agar dilution method; format: functional, organism-based
Ogataea angusta [40] = assay: Antifungal activity against Hansenula polymorpha AS2 with gsh2 genotype with cellular density of 10^9 cells/ml at 40 uM by agar dilution method; format: functional, organism-based
Ogataea angusta [41] = assay: Antifungal activity against Hansenula polymorpha WT1 at 20 to 30 uM after 1 day by agar dilution method; format: functional, organism-based
Ogataea angusta [42] = assay: Antifungal activity against Hansenula polymorpha 2a with cys1 genotype at 20 to 30 uM after 1 day by agar dilution method; format: functional, organism-based
Ogataea angusta [43] = assay: Antifungal activity against Hansenula polymorpha AS1 with gsh1 genotype at 20 to 30 uM after 1 day by agar dilution method; format: functional, organism-based
Ogataea angusta [44] = assay: Antifungal activity against Hansenula polymorpha AS2 with gsh2 genotype at 20 to 30 uM after 1 day by agar dilution method; format: functional, organism-based
[45] = Stability of compound in liquid YPD media after 48 hrs by UV spectrophotometry; format: physicochemical
In short: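 Compound from a 96% EtOH stock was added to liquid YPD to […]. The medium was inoculated with 10^5 cells/ml of H. polymorpha WT1 and incubated at 37 °C. Samples were taken at 24 and 48 h and centrifuged, and compound in the supernatant was measured by absorbance at 308 nm. Controls had no cells. Assays were run in triplicate.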

O=C(/C=C/c1ccc(O)cc1)c1ccc(Cl)cc1
MIC (Saccharomyces cerevisiae [1]): > 40 µg/mL
MIC (Saccharomyces cerevisiae [2]): 35 µg/mL (≈ 135 µM)
MIC (Saccharomyces cerevisiae [3]): 35 µg/mL (≈ 135 µM)
MIC (Saccharomyces cerevisiae [4]): > 40 µg/mL
MIC (Saccharomyces cerevisiae [5]): > 40 µg/mL
MIC (Saccharomyces cerevisiae [6]): 35 µg/mL (≈ 135 µM)
MIC (Saccharomyces cerevisiae [7]): > 40 µg/mL
MIC (Saccharomyces cerevisiae [8]): > 40 µg/mL
MIC (Saccharomyces cerevisiae [9]): > 40 µg/mL
MIC (Saccharomyces cerevisiae [10]): > 40 µg/mL
MIC (Saccharomyces cerevisiae [11]): > 40 µg/mL
MIC (Saccharomyces cerevisiae [12]): > 40 µg/mL
MIC (Ogataea angusta [13]): > 40 µg/mL
MIC (Ogataea angusta [14]): > 40 µg/mL
MIC (Ogataea angusta [15]): > 40 µg/mL
MIC (Ogataea angusta [16]): > 40 µg/mL
MIC (Ogataea angusta [17]): > 40 µg/mL
MIC (Ogataea angusta [18]): 30 µg/mL (≈ 116 µM)
MIC (Ogataea angusta [19]): 35 µg/mL (≈ 135 µM)
MIC (Ogataea angusta [20]): > 40 µg/mL
MIC (Ogataea angusta [21]): > 40 µg/mL
MIC (Ogataea angusta [22]): > 40 µg/mL
MIC (Ogataea angusta [23]): 30 µg/mL (≈ 116 µM)
MIC (Ogataea angusta [24]): 30 µg/mL (≈ 116 µM)
MIC (Ogataea angusta [25]): > 40 µg/mL
MIC (Ogataea angusta [26]): > 40 µg/mL
MIC (Ogataea angusta [27]): 40 µg/mL (≈ 155 µM)
MIC (Ogataea angusta [28]): 40 µg/mL (≈ 155 µM)
MIC (Kluyveromyces lactis [29]): 35 µg/mL (≈ 135 µM)
MIC (Kluyveromyces lactis [30]): > 40 µg/mL
MIC (Kluyveromyces lactis [31]): 35 µg/mL (≈ 135 µM)

O=C(/C=C/c1ccccc1)c1ccccc1 [CHALCONE]
MIC (Saccharomyces cerevisiae [1]): > 40 µg/mL
MIC (Saccharomyces cerevisiae [4]): > 40 µg/mL
MIC (Saccharomyces cerevisiae [5]): > 40 µg/mL
MIC (Saccharomyces cerevisiae [6]): > 40 µg/mL
MIC (Saccharomyces cerevisiae [7]): > 40 µg/mL
MIC (Saccharomyces cerevisiae [8]): > 40 µg/mL
MIC (Saccharomyces cerevisiae [9]): > 40 µg/mL
MIC (Saccharomyces cerevisiae [10]): > 40 µg/mL
MIC (Saccharomyces cerevisiae [11]): > 40 µg/mL
MIC (Saccharomyces cerevisiae [12]): > 40 µg/mL
MIC (Ogataea angusta [13]): 30 µg/mL (≈ 144 µM)
MIC (Ogataea angusta [14]): 30 µg/mL (≈ 144 µM)
MIC (Ogataea angusta [15]): 30 µg/mL (≈ 144 µM)
MIC (Ogataea angusta [16]): 30 µg/mL (≈ 144 µM)
MIC (Ogataea angusta [17]): 30 µg/mL (≈ 144 µM)
MIC (Ogataea angusta [19]): 25 µg/mL (≈ 120 µM)
MIC (Ogataea angusta [20]): 30 µg/mL (≈ 144 µM)
MIC (Ogataea angusta [21]): 30 µg/mL (≈ 144 µM)
MIC (Ogataea angusta [22]): 30 µg/mL (≈ 144 µM)
MIC (Ogataea angusta [23]): 20 µg/mL (≈ 96 µM)
MIC (Ogataea angusta [24]): 20 µg/mL (≈ 96 µM)
MIC (Ogataea angusta [25]): < 20 µg/mL
MIC (Ogataea angusta [26]): < 20 µg/mL
MIC (Ogataea angusta [32]): 30 µg/mL (≈ 144 µM)
MIC (Ogataea angusta [27]): > 40 µg/mL
MIC (Ogataea angusta [28]): > 40 µg/mL
MIC (Kluyveromyces lactis [29]): < 20 µg/mL
MIC (Kluyveromyces lactis [30]): < 20 µg/mL
MIC (Kluyveromyces lactis [31]): 25 µg/mL (≈ 120 µM)
Activity (Ogataea angusta [33]): Active
Activity (Ogataea angusta [34]): Active
Activity (Ogataea angusta [35]): Active
Activity (Ogataea angusta [36]): Active
Activity (Ogataea angusta [37]): inactive
Activity (Ogataea angusta [38]): inactive
Activity (Ogataea angusta [39]): inactive
Activity (Ogataea angusta [40]): inactive
Activity (Ogataea angusta [41]): Active
Activity (Ogataea angusta [42]): Active
Activity (Ogataea angusta [43]): Active
Activity (Ogataea angusta [44]): Active
Activity [45]: 7.1 µg/mL

COc1ccc(/C=C/C(=O)c2ccccc2)cc1O
MIC (Saccharomyces cerevisiae [1]): > 40 µg/mL
MIC (Saccharomyces cerevisiae [4]): > 40 µg/mL
MIC (Saccharomyces cerevisiae [5]): > 40 µg/mL
MIC (Saccharomyces cerevisiae [6]): > 40 µg/mL
MIC (Saccharomyces cerevisiae [7]): > 40 µg/mL
MIC (Saccharomyces cerevisiae [8]): > 40 µg/mL
MIC (Saccharomyces cerevisiae [9]): > 40 µg/mL
MIC (Saccharomyces cerevisiae [10]): > 40 µg/mL
MIC (Saccharomyces cerevisiae [11]): 35 µg/mL (≈ 138 µM)
MIC (Saccharomyces cerevisiae [12]): > 40 µg/mL
MIC (Ogataea angusta [13]): > 40 µg/mL
MIC (Ogataea angusta [14]): > 40 µg/mL
MIC (Ogataea angusta [15]): > 40 µg/mL
MIC (Ogataea angusta [16]): > 40 µg/mL
MIC (Ogataea angusta [17]): > 40 µg/mL
MIC (Ogataea angusta [18]): 30 µg/mL (≈ 118 µM)
MIC (Ogataea angusta [19]): 30 µg/mL (≈ 118 µM)
MIC (Ogataea angusta [20]): > 40 µg/mL
MIC (Ogataea angusta [21]): > 40 µg/mL
MIC (Ogataea angusta [22]): > 40 µg/mL
MIC (Ogataea angusta [23]): 30 µg/mL (≈ 118 µM)
MIC (Ogataea angusta [24]): 30 µg/mL (≈ 118 µM)
MIC (Ogataea angusta [25]): > 40 µg/mL
MIC (Ogataea angusta [26]): > 40 µg/mL
MIC (Ogataea angusta [27]): > 40 µg/mL
MIC (Ogataea angusta [28]): > 40 µg/mL
MIC (Kluyveromyces lactis [29]): 25 µg/mL (≈ 98.3 µM)
MIC (Kluyveromyces lactis [30]): 25 µg/mL (≈ 98.3 µM)
MIC (Kluyveromyces lactis [31]): 25 µg/mL (≈ 98.3 µM)
